# Source: ChEMBL document CHEMBL3808312, “Bioactive Constituents of Glycyrrhiza uralensis (Licorice): Discovery of the Effective Components of a Traditional Herbal Medicine” (J Nat Prod, 2016)
# Calls of active or inactive are those of the source. The rule behind the calls is not given here.
# Legend:
# [1] = molecular target: T1, Nuclear factor erythroid 2-related factor 2 (Homo sapiens) (UniProt Q16236); assay: Activation of NRF2 transcription in human HepG2C8 cells at 10 uM after 6 hrs by luciferase reporter gene assay relative to control; format: cell-based
# T1 sequence (whole entry): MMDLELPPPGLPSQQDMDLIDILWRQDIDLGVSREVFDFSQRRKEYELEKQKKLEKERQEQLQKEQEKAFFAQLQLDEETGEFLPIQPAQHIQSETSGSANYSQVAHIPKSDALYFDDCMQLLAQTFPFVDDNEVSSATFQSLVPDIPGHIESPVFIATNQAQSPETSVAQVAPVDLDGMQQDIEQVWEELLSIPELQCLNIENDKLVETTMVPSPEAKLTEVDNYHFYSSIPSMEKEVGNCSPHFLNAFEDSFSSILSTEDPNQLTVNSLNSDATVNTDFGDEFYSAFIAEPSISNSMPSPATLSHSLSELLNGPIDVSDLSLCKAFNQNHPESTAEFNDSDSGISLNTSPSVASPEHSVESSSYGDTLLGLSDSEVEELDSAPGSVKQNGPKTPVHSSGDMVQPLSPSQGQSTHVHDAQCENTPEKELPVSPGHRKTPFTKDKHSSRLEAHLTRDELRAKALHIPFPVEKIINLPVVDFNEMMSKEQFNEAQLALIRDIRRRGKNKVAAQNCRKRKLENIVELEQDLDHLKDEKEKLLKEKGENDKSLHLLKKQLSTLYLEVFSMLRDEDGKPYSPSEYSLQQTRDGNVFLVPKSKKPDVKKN
# Method in brief: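 Luciferase reporter in HepG2C8 cells, which are HepG2 stably transfected with an Nrf2 luciferase reporter and grown in MEM. Screened at 10 μM, with dose-response over 2.5−40 μM. Activity expressed as fold of control. tBHQ positive control.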
# [2] = molecular target: T2, Tyrosine-protein phosphatase non-receptor type 1 (Homo sapiens) (UniProt P18031); assay: Inhibition of recombinant human PTP1B assessed as hydrolysis of p-nitrophenyl phosphate at 25 uM after 30 mins relative to control
# T2 sequence (whole entry): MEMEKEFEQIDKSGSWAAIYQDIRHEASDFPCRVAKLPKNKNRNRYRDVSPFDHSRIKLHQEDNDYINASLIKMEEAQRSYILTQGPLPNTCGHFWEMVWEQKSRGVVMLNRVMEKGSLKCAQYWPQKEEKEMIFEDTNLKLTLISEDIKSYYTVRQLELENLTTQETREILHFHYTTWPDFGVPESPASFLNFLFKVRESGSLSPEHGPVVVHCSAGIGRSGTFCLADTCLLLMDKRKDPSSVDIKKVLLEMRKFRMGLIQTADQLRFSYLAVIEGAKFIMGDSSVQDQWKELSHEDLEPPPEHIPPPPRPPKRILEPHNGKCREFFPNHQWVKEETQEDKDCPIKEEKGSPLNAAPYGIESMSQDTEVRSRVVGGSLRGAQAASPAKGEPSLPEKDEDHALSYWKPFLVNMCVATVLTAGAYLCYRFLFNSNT
# Influenza A virus [3] = assay: Antiviral activity against Influenza A virus A/WSN/33(H1N1) infected in MDCK cells at 100 uM preincubated with virus for 15 mins followed by cells addition measured at 36 hrs post infection; format: functional, A/WSN/1933(H1N1)
# Method in brief: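 MDCK canine kidney cells grown in DMEM and infected with influenza A/WSN/33 (H1N1). Compounds screened at 100 μM. Oseltamivir phosphate served as the positive control.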
# Influenza A virus [4] = assay: Antiviral activity against Influenza A virus A/WSN/33(H1N1) infected in dog MDCK cells preincubated with virus for 15 mins followed by cells addition measured at 36 hrs post infection; format: functional, organism-based; settings: A/WSN/1933(H1N1)
# MCF7 = assay: Cytotoxicity against human MCF7 cells assessed as reduction in cell viability after 24 hrs by MTS assay; format: functional, cell-based; settings: MCF7, 24 h
# Method in brief: (§1)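 Cells seeded at 5 × 10^3/well and cultured overnight, then exposed to compounds for 24 h. Viability read by MTS. Media: SW480 in RPMI1640, A549 in DMEM, MCF7 in MEM. […] Irinotecan positive control.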
# A549 = assay: Cytotoxicity against human A549 cells assessed as reduction in cell viability after 24 hrs by MTS assay; format: functional, cell-based; settings: A549, 24 h; method in brief: as §1
# HepG2 = assay: Cytotoxicity against human HepG2 cells assessed as reduction in cell viability after 24 hrs by MTS assay; format: functional, cell-based; settings: HepG2, 24 h; method in brief: as §1
# SW480 = assay: Cytotoxicity against human SW480 cells assessed as reduction in cell viability after 24 hrs by MTS assay; format: functional, cell-based; settings: SW480, 24 h; method in brief: as §1
# [5] = molecular target: T3, Tyrosinase (Homo sapiens) (UniProt P14679); assay: Inhibition of tyrosinase (unknown origin) using L-tyrosine as substrate assessed as oxidation of L-tyrosine at 20 uM after 15 mins
# T3 sequence (whole entry): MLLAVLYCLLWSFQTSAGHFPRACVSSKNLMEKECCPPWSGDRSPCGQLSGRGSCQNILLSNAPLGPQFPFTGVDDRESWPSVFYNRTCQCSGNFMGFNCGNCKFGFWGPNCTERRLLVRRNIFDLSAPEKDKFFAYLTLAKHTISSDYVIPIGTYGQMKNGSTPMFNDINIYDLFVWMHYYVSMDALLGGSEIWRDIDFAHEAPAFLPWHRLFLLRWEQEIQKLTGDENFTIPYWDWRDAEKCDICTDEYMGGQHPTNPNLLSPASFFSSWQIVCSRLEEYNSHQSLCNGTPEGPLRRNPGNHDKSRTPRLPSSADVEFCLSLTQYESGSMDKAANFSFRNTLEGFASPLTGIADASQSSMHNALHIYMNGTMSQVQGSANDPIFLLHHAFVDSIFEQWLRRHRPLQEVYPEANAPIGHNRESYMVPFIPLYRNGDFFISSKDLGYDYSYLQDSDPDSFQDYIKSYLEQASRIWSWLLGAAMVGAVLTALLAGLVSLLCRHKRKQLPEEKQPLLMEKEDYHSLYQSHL
# Method in brief: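 Tyrosinase at 333 U/mL (stock) in 45 mM sodium phosphate, pH 6.6, with 2 mM L-tyrosine (stock). Incubated 37 °C for 15 min; oxidation read at 492 nm. Screened at 20 μM; dose-response for IC50. Glyasperin C positive control.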
compound,measurement,setting,value
COc1cc2c(c3oc(=O)c(-c4ccc(O)cc4O)cc13)C(C)(C)C(CO)O2 (centres undefined),fold change (FC),[1],0.88
CC(C)=CCc1c(O)c(CC=C(C)C)c2occ(-c3ccc(O)cc3)c(=O)c2c1O,inhibition,[2],> 95%
same,Activity,Influenza A virus [3],>30%
COc1c(CC=C(C)C)c(O)cc2oc(=O)c(-c3ccc(O)cc3O)cc12,fold change (FC),[1],1.72
COc1c2c(cc3oc(=O)c(-c4ccc(O)cc4O)cc13)OC(C)(C)CC2,fold change (FC),[1],3.49
O=C1C[C@@H](c2ccc(O)cc2)Oc2cc(O)ccc21,inhibition,[2],inactive
CC(C)=CCc1c(O)ccc(-c2coc3c(CC=C(C)C)c(O)cc(O)c3c2=O)c1O,inhibition,[2],> 95%
same,Activity,Influenza A virus [3],>30%
C[C@@H]1O[C@@H](c2c(O)c([C@@H]3O[C@H](COC(=O)CC(C)(O)CC(=O)O)[C@@H](O)[C@H](O)[C@H]3O)c3oc(-c4ccc(O)cc4)cc(=O)c3c2O)[C@H](O)[C@H](O)[C@H]1O (some centres undefined),fold change (FC),[1],1.5
COc1cc2c(c3oc(-c4ccc(O)cc4O)cc13)C(C)(C)C(C)O2 (centres undefined),inhibition,[2],> 90%
CC1(C)[C@@H](O)CC[C@]2(C)[C@H]3C(=O)C=C4[C@H]5C[C@@](C)(C(=O)O)CC[C@]5(C)CC[C@@]4(C)[C@]3(C)CC[C@@H]12,inhibition,[2],81%
same,Activity,Influenza A virus [3],58%
C=CC(C)(C)c1c(O)cc(OC)c2cc(-c3ccc(O)cc3O)c(=O)oc12,fold change (FC),[1],0.88
CC(C)=CCc1cc2c(=O)cc(-c3ccc(O)cc3)oc2cc1O,inhibition,[2],Active
CC1(C)[C@@H](O[C@@H]2O[C@H](C(=O)O)[C@@H](O)[C@H](O)[C@H]2O[C@@H]2OC[C@H](O)[C@H](O)[C@H]2O)CC[C@]2(C)[C@H]3C(=O)C=C4[C@H]5C[C@@](C)(C(=O)O)CC[C@]5(C)CC[C@@]4(C)[C@]3(C)CC[C@@H]12,IC50,Influenza A virus [4],39.6 µM
same,Activity,Influenza A virus [3],47%
CC(=O)O[C@H]1C[C@@](C)(C(=O)O)C[C@H]2C3=CC(=O)[C@H]4[C@]5(C)CC[C@@H](O[C@@H]6O[C@H](C(=O)O)[C@@H](O)[C@H](O)[C@H]6O[C@@H]6O[C@H](CO)[C@H](O)[C@H](O)[C@H]6O)C(C)(C)[C@H]5CC[C@]4(C)[C@@]3(C)CC[C@]12C,IC50,Influenza A virus [4],39.6 µM
same,Activity,Influenza A virus [3],47%
CCc1c2c(nc3ccc(OC(=O)N4CCC(N5CCCCC5)CC4)cc13)-c1cc3c(c(=O)n1C2)COC(=O)[C@]3(O)CC [IRINOTECAN],IC50,MCF7,0.5 µM
same,IC50,A549,0.8 µM
same,IC50,HepG2,0.9 µM
same,IC50,SW480,1.4 µM
COc1cc2oc(=O)c(-c3ccc(O)cc3O)cc2c(OC)c1CC=C(C)C,fold change (FC),[1],0.88
CC(=O)O[C@@H]1C[C@](C)(C(=O)O)C[C@@H]2C3=CC(=O)[C@@H]4[C@@]5(C)CC[C@H](O[C@H]6O[C@@H](C(=O)O)[C@H](O)[C@@H](O)[C@@H]6O[C@H]6O[C@@H](C(=O)O)[C@H](O)[C@@H](O)[C@@H]6O)C(C)(C)[C@@H]5CC[C@@]4(C)[C@]3(C)CC[C@]21C,IC50,Influenza A virus [4],39.6 µM
same,Activity,Influenza A virus [3],47%
CC1(C)[C@@H](O[C@@H]2O[C@H](C(=O)O)[C@@H](O)[C@H](O)[C@H]2O[C@@H]2O[C@H](C(=O)O)[C@@H](O)[C@H](O)[C@H]2O)CC[C@]2(C)C3=CC=C4[C@H]5C[C@@](C)(C(=O)O)CC[C@]5(C)CC[C@@]4(C)[C@]3(C)CC[C@@H]12,IC50,Influenza A virus [4],39.6 µM
same,Activity,Influenza A virus [3],47%
CC(C)=CCc1cc(-c2oc3cc(O)cc(O)c3c(=O)c2O)cc(O)c1O,inhibition,[2],Active
COc1cc2c(c3oc(=O)c4c5ccc(O)cc5oc4c13)C(C)(C)C(C)O2 (centres undefined),fold change (FC),[1],0.88
COc1cc2c(c(OC)c1CC=C(C)C)C=C(c1ccc(O)cc1O)CO2,inhibition,[5],inactive
COc1cc(/C=C/C(=O)c2ccc(O)cc2O)ccc1O,inhibition,[5],Active
CC1(C)[C@@H](O[C@@H]2O[C@H](C(=O)O)[C@@H](O)[C@H](O)[C@H]2O[C@@H]2O[C@H](C(=O)O)[C@@H](O)[C@H](O)[C@H]2O)CC[C@]2(C)[C@H]3C(=O)C=C4[C@H]5C[C@@](C)(C=O)CC[C@]5(C)CC[C@@]4(C)[C@]3(C)CC[C@@H]12,IC50,Influenza A virus [4],39.6 µM
same,Activity,Influenza A virus [3],47%
CC(=O)O[C@@H]1C[C@](C)(C(=O)O)C[C@@H]2C3=CC(=O)[C@@H]4[C@@]5(C)CC[C@H](O[C@@H]6O[C@H](C(=O)O)[C@@H](O)[C@H](O)[C@H]6O[C@@H]6O[C@H](C(=O)O)[C@H](O)[C@H](O)[C@H]6O)C(C)(C)[C@@H]5CC[C@@]4(C)[C@]3(C)CC[C@]21C,IC50,Influenza A virus [4],39.6 µM
same,Activity,Influenza A virus [3],47%
CC(=O)O[C@H]1C[C@@](C)(C(=O)O)C[C@H]2C3=CC(=O)[C@H]4[C@]5(C)CC[C@@H](O[C@@H]6O[C@H](C(=O)O)[C@@H](O)[C@H](O)[C@H]6O[C@H]6O[C@@H](CO)[C@H](O)[C@@H](O)[C@@H]6O[C@H]6O[C@H](C)[C@@H](O)[C@H](O)[C@@H]6O)C(C)(C)[C@H]5CC[C@]4(C)[C@@]3(C)CC[C@]12C,IC50,Influenza A virus [4],39.6 µM
same,Activity,Influenza A virus [3],47%
CC(C)=CCc1cc(-c2oc3cc(O)cc(O)c3c(=O)c2O)ccc1O,inhibition,[2],98%
CC(C)=CCc1c(O)cc2oc(-c3ccc(O)cc3)c(O)c(=O)c2c1O,inhibition,[2],51%
C[C@H]1O[C@H](O[C@H]2CC(C)(C)C[C@@H]3C4=CC(=O)[C@H]5[C@]6(C)CC[C@@H](O[C@@H]7O[C@H](C(=O)O)[C@@H](O)[C@H](O)[C@H]7O[C@@H]7O[C@H](C(=O)O)[C@@H](O)[C@H](O)[C@H]7O)C(C)(C)[C@H]6CC[C@]5(C)[C@@]4(C)CC[C@]23C)[C@@H](O)[C@@H](O)[C@@H]1O,IC50,Influenza A virus [4],39.6 µM
same,fold change (FC),[1],1.53
same,Activity,Influenza A virus [3],47%
O=C(/C=C/c1ccc(O)cc1)c1ccc(O)cc1O,inhibition,[5],Active
same,fold change (FC),[1],5.88
C[C@@]1(C(=O)O)CC[C@@]2(C)CC[C@@]3(C)C(=CC(=O)[C@H]4[C@]5(C)CC[C@@H](O[C@H]6O[C@@H](C(=O)O)[C@H](O)[C@@H](O)[C@@H]6O[C@H]6O[C@@H](C(=O)O)[C@@H](O)[C@@H](O)[C@@H]6O)[C@@](C)(CO)[C@H]5CC[C@@]43C)[C@@H]2C1,IC50,Influenza A virus [4],39.6 µM
same,Activity,Influenza A virus [3],47%
COc1cc2c(c3oc(=O)c(-c4ccc(O)cc4O)cc13)C(C)(C)C(C)O2 (centres undefined),fold change (FC),[1],0.88
COc1c(CC=C(C)C)c(O)cc2oc(=O)c3c4ccc(O)cc4oc3c12,fold change (FC),[1],0.88
COc1c2c(cc3oc(=O)c4c5ccc(O)cc5oc4c13)OC(C)(C)CC2,fold change (FC),[1],3.32
